The values that follow come from ChEMBL document CHEMBL3603773, “Synthesis of novel triazoles and a tetrazole of escitalopram as cholinesterase inhibitors” (Bioorg Med Chem, 2015).

The target in test [1] is Cholinesterases; ACHE & BCHE (Homo sapiens) (UniProt P06276+P22303). Put plainly: Selectivity ratio of IC50 for AChE (unknown origin) to IC50 for BChE (unknown origin). In short, it runs like this:
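Ratio of IC50 for AChE to IC50 for BChE, both measured by Ellman assay. Each IC50 is the mean of three independent experiments.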

Test [2] has as its target T1, Cholinesterase (Homo sapiens, UniProt P06276). Put plainly: Inhibition of BChE (unknown origin) using butyrylthiocholine chloride as substrate at 0.5 mM preincubated for 30 mins before substrate addition measured after 30 mins by Ellman method relative to control. On the technique in general: DTNB colorimetry detects thiols as they appear.
Test [3] addresses T2, Acetylcholinesterase (Homo sapiens, UniProt P22303). Put plainly: Inhibition of AChE (unknown origin) using acetylthiocholine iodide as substrate at 0.5 mM preincubated for 30 mins before substrate addition measured after 30 mins by Ellman method relative to control.
In test [4] the target is T1, Cholinesterase. Put plainly: Inhibition of BChE (unknown origin) using butyrylthiocholine chloride as substrate […] measured after 30 mins by Ellman method.
The target of test [5] is T2, Acetylcholinesterase. Put plainly: Inhibition of AChE (unknown origin) using acetylthiocholine iodide as substrate […] measured after 30 mins by Ellman method.
Test [6] deals with T2, Acetylcholinesterase. In words: Inhibition of AChE (unknown origin) using acetylthiocholine iodide as substrate at 0.25 mM preincubated for 30 mins before substrate addition measured after 30 mins by Ellman method relative to control.
The target of test [7] is T1, Cholinesterase. Put plainly: Inhibition of BChE (unknown origin) using butyrylthiocholine chloride as substrate at 0.25 mM preincubated for 30 mins before substrate addition measured after 30 mins by Ellman method relative to control.

As a reminder, the inhibition is the relative decrease from the control value, in per cent. As usually defined, the IC50 is the concentration that inhibits the measured activity by half.

T1 sequence (P06276 whole entry): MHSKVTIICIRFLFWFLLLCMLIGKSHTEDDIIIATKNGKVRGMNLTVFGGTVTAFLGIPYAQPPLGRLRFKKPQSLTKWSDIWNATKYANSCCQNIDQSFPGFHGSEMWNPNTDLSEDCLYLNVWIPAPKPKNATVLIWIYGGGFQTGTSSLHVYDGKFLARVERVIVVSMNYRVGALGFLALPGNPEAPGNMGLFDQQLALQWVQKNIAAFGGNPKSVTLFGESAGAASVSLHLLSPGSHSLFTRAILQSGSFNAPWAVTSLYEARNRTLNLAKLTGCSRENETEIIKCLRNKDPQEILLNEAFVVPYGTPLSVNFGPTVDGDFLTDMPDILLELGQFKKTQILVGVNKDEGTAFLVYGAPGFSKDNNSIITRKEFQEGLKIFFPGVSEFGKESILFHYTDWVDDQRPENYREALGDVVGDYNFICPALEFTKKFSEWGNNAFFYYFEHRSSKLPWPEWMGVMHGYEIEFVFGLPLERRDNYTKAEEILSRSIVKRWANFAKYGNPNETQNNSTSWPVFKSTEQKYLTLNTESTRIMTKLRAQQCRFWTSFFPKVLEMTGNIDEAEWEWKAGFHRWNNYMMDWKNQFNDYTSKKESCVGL
Chain of Cholinesterases; ACHE & BCHE (Homo sapiens) (P06276 whole entry, looked up): as the sequence (P06276 whole entry) above
Chain of Cholinesterases; ACHE & BCHE (Homo sapiens) (P22303 whole entry, looked up): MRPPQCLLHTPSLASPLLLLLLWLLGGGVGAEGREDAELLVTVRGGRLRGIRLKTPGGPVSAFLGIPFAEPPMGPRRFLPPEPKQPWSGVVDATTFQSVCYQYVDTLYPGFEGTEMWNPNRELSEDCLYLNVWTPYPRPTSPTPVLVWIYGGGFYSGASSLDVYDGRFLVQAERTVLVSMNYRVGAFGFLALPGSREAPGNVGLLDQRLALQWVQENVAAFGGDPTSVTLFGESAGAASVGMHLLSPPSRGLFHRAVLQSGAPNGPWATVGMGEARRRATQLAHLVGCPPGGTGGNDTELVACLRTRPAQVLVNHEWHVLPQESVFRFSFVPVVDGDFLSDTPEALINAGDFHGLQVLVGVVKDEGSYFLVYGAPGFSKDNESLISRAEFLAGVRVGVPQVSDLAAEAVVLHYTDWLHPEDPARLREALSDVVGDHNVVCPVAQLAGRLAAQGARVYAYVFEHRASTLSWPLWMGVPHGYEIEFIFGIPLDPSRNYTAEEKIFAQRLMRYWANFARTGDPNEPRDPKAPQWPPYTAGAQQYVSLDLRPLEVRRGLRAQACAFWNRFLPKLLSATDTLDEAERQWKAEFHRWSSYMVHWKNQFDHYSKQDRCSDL
T2 sequence (P22303 whole entry): as the sequence (P22303 whole entry, looked up) above

In the case of `CN(C)CCC[C@@]1(c2ccc(F)cc2)OCc2cc(-c3nnc(-c4cccc(F)c4)[nH]3)ccc21`, the Ratio IC50 in test [1] was under 11.2. Further, the figures for the inhibition against Cholinesterase [2] and at Acetylcholinesterase [3] were 82.9% and 32.2%, respectively. Also, the IC50 is 44.8 µM against Cholinesterase [4] and under 500 µM against Acetylcholinesterase [5].

As to `COc1ccccc1-c1nnc(-c2ccc3c(c2)CO[C@@]3(CCCN(C)C)c2ccc(F)cc2)[nH]1`, the inhibition was -2.13% at Cholinesterase [2] and 80.4% on Acetylcholinesterase [3]. At Acetylcholinesterase [5], this compound registered an IC50 of 161 µM.

In the case of `CN(C)CCC[C@@]1(c2ccc(F)cc2)OCc2cc(-c3nnc(-c4ccccc4O)[nH]3)ccc21`, the values for the inhibition against Cholinesterase [2] and at Acetylcholinesterase [3] were 80.7% and 16.3%, respectively. This compound also registered an IC50 on Cholinesterase [4] of 102 µM.

On to `CN(C)CCC[C@@]1(c2ccc(F)cc2)OCc2cc(-c3nnc(-c4ccccc4)[nH]3)ccc21`, for which the Ratio IC50 in test [1] is over 3.88. Besides, the inhibition against Cholinesterase [2] was determined as 81.8%; on Acetylcholinesterase [3], 30.4%. The figures for the IC50 at Cholinesterase [4] and on Acetylcholinesterase [5] were 129 µM and over 500 µM, respectively.

In the case of `CN(C)CCC[C@@]1(c2ccc(F)cc2)OCc2cc(-c3nnc(-c4ccccc4I)[nH]3)ccc21`, the Ratio IC50 in test [1] amounted to 12. The inhibition came out at 84.5% on Cholinesterase [2] and 72.3% against Acetylcholinesterase [3]. Moreover, the IC50 against Cholinesterase [4] was determined as 25.9 µM; against Acetylcholinesterase [5] it was 310 µM.

As to `CN(C)CCC[C@@]1(c2ccc(F)cc2)OCc2cc(-c3nnc(-c4cccc(N)c4)[nH]3)ccc21`, the Ratio IC50 in test [1] is over 2.67. Also, the inhibition amounted to 73.5% at Cholinesterase [2] and 29.9% against Acetylcholinesterase [3]. Moreover, the values for the IC50 on Cholinesterase [4] and against Acetylcholinesterase [5] were 188 µM and over 500 µM, respectively.

On to `CN(C)CCC[C@@]1(c2ccc(F)cc2)OCc2cc(-c3nnc(-c4cccc(O)c4)[nH]3)ccc21`, for which, in test [1], the Ratio IC50 was under 4.22. For the same compound, the inhibition at Acetylcholinesterase [6] stood at 39.3%; at Cholinesterase [7], 61.7%. In addition, the IC50 is 119 µM against Cholinesterase [4] and under 500 µM against Acetylcholinesterase [5].

As to `CN(C)CCC[C@@]1(c2ccc(F)cc2)OCc2cc(-c3nnc(-c4ccccc4N)[nH]3)ccc21`, the Ratio IC50 in test [1] is 3.25. For the same compound, the inhibition came to 71.7% on Cholinesterase [2] and 70.2% at Acetylcholinesterase [3]. The IC50 at Cholinesterase [4] worked out at 111 µM; against Acetylcholinesterase [5], 360 µM.

Turning to `CN(C)CCC[C@@]1(c2ccc(F)cc2)OCc2cc(-c3nnc(-c4ccccc4F)[nH]3)ccc21`, the Ratio IC50 in test [1] is 41.5. Also, the inhibition turned out to be 62.1% on Acetylcholinesterase [6] and 93.6% against Cholinesterase [7]. For the same compound, the IC50 was 4.52 µM against Cholinesterase [4] and 188 µM on Acetylcholinesterase [5].

On to `CN(C)CCC[C@@]1(c2ccc(F)cc2)OCc2cc(-c3nnc(-c4ccc(F)cc4)[nH]3)ccc21`, for which, in test [1], the Ratio IC50 came to 49.1. The inhibition was 92.5% on Cholinesterase [2] and 71.5% on Acetylcholinesterase [3]. Also, the IC50 is 5.31 µM on Cholinesterase [4] and 261 µM against Acetylcholinesterase [5].

With `CN(C)CCC[C@@]1(c2ccc(F)cc2)OCc2cc(-c3nnc(-c4ccccc4[N+](=O)[O-])[nH]3)ccc21`, the inhibition against Cholinesterase [2] turned out to be 62.9%; on Acetylcholinesterase [3] it was 5.09%. In addition, the IC50 at Cholinesterase [4] is 297 µM.

Consider `Cc1cccc(-c2nnc(-c3ccc4c(c3)CO[C@@]4(CCCN(C)C)c3ccc(F)cc3)[nH]2)c1`, for which the Ratio IC50 in test [1] amounted to 1.49. Further, the inhibition against Cholinesterase [2] is 71.5%; against Acetylcholinesterase [3] it was 88.1%. Besides, the results for the IC50 against Cholinesterase [4] and at Acetylcholinesterase [5] were 89.2 µM and 133 µM, respectively.

Consider `COc1ccc(-c2nnc(-c3ccc4c(c3)CO[C@@]4(CCCN(C)C)c3ccc(F)cc3)[nH]2)cc1`, for which the inhibition on Cholinesterase [2] was 81.2%; against Acetylcholinesterase [3], 10.3%. On Cholinesterase [4], this compound gave an IC50 of 168 µM.

As for `CN(C)CCC[C@@]1(c2ccc(F)cc2)OCc2cc(-c3nnc(-c4cccc(Br)c4)[nH]3)ccc21`, the Ratio IC50 in test [1] is under 6.41. For the same compound, the inhibition was found to be 85.5% at Cholinesterase [2] and 37.9% against Acetylcholinesterase [3]. The IC50 on Cholinesterase [4] was 78 µM; at Acetylcholinesterase [5] it was under 500 µM.

Turning to `COc1cc(-c2nnc(-c3ccc4c(c3)CO[C@@]4(CCCN(C)C)c3ccc(F)cc3)[nH]2)ccc1O`, the Ratio IC50 in test [1] is under 20.8. Besides, the inhibition against Cholinesterase [2] worked out at 88.6%; against Acetylcholinesterase [3] it was 34.8%. In addition, the IC50 against Cholinesterase [4] was 24.1 µM; at Acetylcholinesterase [5], under 500 µM.

In the case of `COc1cccc(-c2nnc(-c3ccc4c(c3)CO[C@@]4(CCCN(C)C)c3ccc(F)cc3)[nH]2)c1`, the Ratio IC50 in test [1] came out at 1.2. Besides, the inhibition at Cholinesterase [2] was found to be 91%; at Acetylcholinesterase [3], 89.7%. Further, the IC50 at Cholinesterase [4] came out at 103 µM; against Acetylcholinesterase [5] it was 124 µM.

With `CN(C)CCC[C@@]1(c2ccc(F)cc2)OCc2cc(-c3nnc(-c4cccc(I)c4)[nH]3)ccc21`, the Ratio IC50 in test [1] is over 2.67. Besides, the inhibition on Cholinesterase [2] is 75.5%; on Acetylcholinesterase [3] it was 25.1%. Besides, the figures for the IC50 against Cholinesterase [4] and at Acetylcholinesterase [5] were 188 µM and over 500 µM, respectively.

As to `CN(C)CCC[C@@]1(c2ccc(F)cc2)OCc2cc(-c3nnc(-c4cccc([N+](=O)[O-])c4)[nH]3)ccc21`, the Ratio IC50 in test [1] worked out at 1.32. The inhibition against Cholinesterase [2] turned out to be 79.2%; against Acetylcholinesterase [3], 81.7%. Besides, the IC50 at Cholinesterase [4] is 105 µM; against Acetylcholinesterase [5], 138 µM.

Consider `CN(C)CCC[C@@]1(c2ccc(F)cc2)OCc2cc(-c3nnc(-c4cccc(Cl)c4)[nH]3)ccc21`, for which the Ratio IC50 in test [1] was 15.7. Also, the inhibition stood at 79.9% against Cholinesterase [2] and 57.4% on Acetylcholinesterase [3]. Moreover, the IC50 is 26.5 µM against Cholinesterase [4] and 413 µM against Acetylcholinesterase [5].

For the compound `Cc1ccccc1-c1nnc(-c2ccc3c(c2)CO[C@@]3(CCCN(C)C)c2ccc(F)cc2)[nH]1`, in test [1], the Ratio IC50 is 0.095. Also, the inhibition against Cholinesterase [2] was found to be 85%; against Acetylcholinesterase [3] it was 88.6%. Besides, the IC50 at Cholinesterase [4] worked out at 99.7 µM; against Acetylcholinesterase [5] it was 9.52 µM.

For `CN(C)CCC[C@@]1(c2ccc(F)cc2)OCc2cc(-c3nnc(-c4ccccc4Br)[nH]3)ccc21`, the inhibition stood at 75% against Cholinesterase [2] and 19.4% against Acetylcholinesterase [3]. Further, the midpoint of inhibition at Cholinesterase [4], the IC50, lay at 141 µM.

`Cc1ccc(-c2nnc(-c3ccc4c(c3)CO[C@@]4(CCCN(C)C)c3ccc(F)cc3)[nH]2)cc1`: the inhibition on Cholinesterase [2] came to 91%; on Acetylcholinesterase [3], 16%. The same compound showed an IC50 against Cholinesterase [4] of 152 µM.

With `CN(C)CCC[C@@]1(c2ccc(F)cc2)OCc2cc(-c3nnc(-c4ccc(N)cc4)[nH]3)ccc21`, the values for the inhibition on Cholinesterase [2] and against Acetylcholinesterase [3] were 72.1% and 15.3%, respectively. The compound also showed an IC50 against Cholinesterase [4] of 119 µM.

For `CN(C)CCC[C@@]1(c2ccc(F)cc2)OCc2cc(-c3nnc(-c4ccc(I)cc4)[nH]3)ccc21`, the Ratio IC50 in test [1] is over 3.11. The inhibition at Cholinesterase [2] turned out to be 85.6%; on Acetylcholinesterase [3], 30.5%. The results for the IC50 against Cholinesterase [4] and on Acetylcholinesterase [5] were 161 µM and over 500 µM, respectively.

In the case of `CN(C)CCC[C@@]1(c2ccc(F)cc2)OCc2cc(-c3nnc(-c4ccc(O)cc4)[nH]3)ccc21`, the Ratio IC50 in test [1] worked out at 2.76. In addition, the inhibition at Cholinesterase [2] stood at 78.7%; at Acetylcholinesterase [3], 59.2%. The IC50 on Cholinesterase [4] was found to be 140 µM; at Acetylcholinesterase [5] it was 388 µM.

Take `CN(C)CCC[C@@]1(c2ccc(F)cc2)OCc2cc(-c3nnc(-c4ccc(Cl)cc4)[nH]3)ccc21`: in test [1], the Ratio IC50 was 0.044. The inhibition was found to be 73.7% against Cholinesterase [2] and 91.6% against Acetylcholinesterase [3]. Also, the IC50 against Cholinesterase [4] amounted to 151 µM; against Acetylcholinesterase [5], 6.71 µM.

On to `CN(C)CCC[C@@]1(c2ccc(F)cc2)OCc2cc(-c3nnc(-c4ccc([N+](=O)[O-])cc4)[nH]3)ccc21`, for which the inhibition came out at 69.7% at Cholinesterase [2] and 16.2% against Acetylcholinesterase [3]. Besides, it took 106 µM to reach half-maximal inhibition against Cholinesterase [4] (IC50).

For the compound `CN(C)CCC[C@@]1(c2ccc(F)cc2)OCc2cc(-c3nnc(-c4ccc(Br)cc4)[nH]3)ccc21`, the inhibition at Cholinesterase [2] was 50.6%; at Acetylcholinesterase [3] it was 15.6%. Further, the IC50 on Cholinesterase [4] came out at 492 µM.

As to `CN(C)CCC[C@@]1(c2ccc(F)cc2)OCc2cc(-c3nnc(-c4ccccc4Cl)[nH]3)ccc21`, the inhibition against Cholinesterase [2] came out at 79.6%; against Acetylcholinesterase [3] it was 19.5%. This compound displayed an IC50 at Cholinesterase [4] of 81.4 µM.
